The source made the active and inactive calls. No cut-off for these calls is given here.
Columns and labels:
[1] = test system: Liver microsomes; test: Idiosyncratic toxicity in human liver microsomes assessed GSH-derived reactive electrophilic adduct formation at 10 uM after 60 mins by UPLC/HRMS analysis relative to labetalol; design: species or system Microsome; settings: 1 h
Method in brief: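 Pooled human liver microsomes (1 mg/mL protein) were incubated 60 min at 37 °C in 100 mM potassium phosphate pH 7.4. The mix held 10 μM compound, 1 mM MgCl2, 1 mM EDTA, 5 mM GSH and 1 mM NADPH. After quenching, GSH adducts were detected by UPLC/HRMS. Summed adduct peak areas were divided by the labetalol internal-standard area.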

[2] = target: T1, Orexin/Hypocretin receptor type 1 (Homo sapiens, UniProt O43613); test: Displacement of [3H](S)-N-(biphenyl-2-yl)-1-(2-(1-methyl-1H-benzo[d]imidazol-2-ylthio)acetyl)pyrrolidine-2-carboxamide from human OX1R expressed in CHO cells after 3 hrs by scintillation counting; assay type: cell-based
T1 sequence (O43613 whole entry): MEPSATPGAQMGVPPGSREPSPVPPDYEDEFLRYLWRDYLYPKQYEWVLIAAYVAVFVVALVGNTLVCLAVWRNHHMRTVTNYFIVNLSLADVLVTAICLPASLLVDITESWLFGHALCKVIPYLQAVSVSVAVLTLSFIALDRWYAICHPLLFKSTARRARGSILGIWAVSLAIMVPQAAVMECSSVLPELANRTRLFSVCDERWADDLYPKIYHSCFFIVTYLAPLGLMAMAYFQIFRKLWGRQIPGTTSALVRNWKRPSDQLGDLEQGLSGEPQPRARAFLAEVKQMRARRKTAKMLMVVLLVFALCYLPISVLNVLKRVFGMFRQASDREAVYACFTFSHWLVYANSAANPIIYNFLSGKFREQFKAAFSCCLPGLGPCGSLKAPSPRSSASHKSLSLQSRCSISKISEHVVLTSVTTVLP

[3] = target: T1, Orexin/Hypocretin receptor type 1; test: Displacement of [3H]N-cyclobutyl-5-methyl-N-(2-(1-methyl-1H-benzo[d]imidazol-2-ylthio)ethyl)-2-(2H-1,2,3-triazol-2-yl)benzamide from human OX1R expressed in CHO cells after 20 hrs by scintillation counting; assay type: cell-based
[4] = target: T2, Orexin receptor type 2 (Homo sapiens, UniProt O43614); test: Displacement of [3H](S)-N-(2-(1H-pyrrol-1-yl)phenyl)-1-(2-(1-methyl-1H-benzo[d]imidazol-2-ylthio)acetyl)pyrrolidine-2-carboxamide from human OX2R expressed in CHO cells after 3 hrs by scintillation counting; assay type: cell-based
T2 sequence (O43614 whole entry): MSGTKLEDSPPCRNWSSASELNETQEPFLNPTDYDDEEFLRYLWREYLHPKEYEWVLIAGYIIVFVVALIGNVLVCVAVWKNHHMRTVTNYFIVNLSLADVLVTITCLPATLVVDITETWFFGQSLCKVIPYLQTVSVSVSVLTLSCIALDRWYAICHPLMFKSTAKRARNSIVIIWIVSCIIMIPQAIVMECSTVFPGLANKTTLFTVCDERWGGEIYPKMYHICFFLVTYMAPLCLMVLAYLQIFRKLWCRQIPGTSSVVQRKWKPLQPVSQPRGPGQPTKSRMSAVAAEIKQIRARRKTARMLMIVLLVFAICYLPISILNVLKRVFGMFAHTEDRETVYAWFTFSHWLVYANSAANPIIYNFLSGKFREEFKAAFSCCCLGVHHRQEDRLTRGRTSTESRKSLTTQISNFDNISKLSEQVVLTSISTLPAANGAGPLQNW

[5] = target: T1, Orexin/Hypocretin receptor type 1; test: Antagonist activity at human OX1R expressed in CHO cells assessed as inhibition of orexin-A-induced intracellular calcium mobilization after 5 mins by FLIPR assay; assay type: functional, cell-based
[6] = target: T2, Orexin receptor type 2; test: Antagonist activity at human OX2R expressed in CHO cells assessed as inhibition of orexin-A-induced intracellular calcium mobilization after 5 mins by FLIPR assay; assay type: functional, cell-based
[7] = Clearance in dog at 0.5 mg/kg, iv; assay type: ADME, organism-based, Canis lupus familiaris; design: dose 0.5 mg/kg, route intravenous; settings: in vivo
Method in brief: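 Dogs received an IV dose with DMSO as vehicle (n = 3). Clearance was derived from plasma pharmacokinetics.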

[8] = Lipophilicity, log P of the compound; assay type: physicochemical; settings: octanol/water
[9] = test system: Rattus norvegicus; test: Antiinsomnic activity in Sprague-Dawley rat assessed as decrease in active wake duration at 30 mg/kg/day, po measured with 3 to 4 hrs post last dose; assay type: functional, organism-based
Method in brief: (§1)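 Telemetry-implanted rats with ECoG and EMG electrodes placed under isoflurane, recovered at least two weeks, 12 h light:dark cycle. 30 mg/kg free base suspended in 20% aqueous TPGS given by oral gavage 5 h into the active phase. Crossover design with four rats, one week on drug and one on vehicle. Automated staging in 30 min bins, averaged over seven nights, mixed ANOVA.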

[10] = test system: Rattus norvegicus; test: Antiinsomnic activity in Sprague-Dawley rat assessed as increase in rapid-eye movement at 30 mg/kg/day, po measured with 3 to 4 hrs post last dose; assay type: functional, organism-based; method in brief: as §1
[11] = test system: Rattus norvegicus; test: Antiinsomnic activity in Sprague-Dawley rat assessed as increase in delta sleep duration at 30 mg/kg/day, po measured with 3 to 4 hrs post last dose; assay type: functional, organism-based; method in brief: as §1
[12] = test system: Rattus norvegicus; test: Antiinsomnic activity in Sprague-Dawley rat assessed as decrease in light sleep duration at 30 mg/kg/day, po measured with 3 to 4 hrs post last dose; assay type: functional, organism-based; method in brief: as §1
[13] = Cmax in Sprague-Dawley rat CSF at 30 mg/kg/day, po; assay type: ADME, organism-based, Cerebrospinal fluid; design: dose 30 mg/kg/day, route oral
[14] = Drug level in Sprague-Dawley rat CSF at 30 mg/kg/day, po; assay type: ADME, organism-based, Cerebrospinal fluid; design: route oral; settings: in vivo, read-out: Drug uptake
[15] = test system: Rattus norvegicus; test: In vivo occupancy of human OX2R ubiquitously overexpressed in iv dosed transgenic rat after 30 mins; assay type: functional
Method in brief: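 Transgenic human OX2R rats were infused IV over 30 min at 0.1-2.0 mg/kg in 25% hydroxypropyl-β-cyclodextrin, then sacrificed. Brain homogenate at 10 mg tissue/mL was incubated with 200 pM radioligand at room temperature and filtered at 2-15 min. Nonspecific binding was set with 1 μM unlabeled DORA. Occupancy = (1 - slope_drug/slope_vehicle) × 100; Occ90 came from nonlinear fit.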

[16] = Drug level in human OX2R overexpressing transgenic rat plasma at 1.34 mg/kg, iv after 30 mins; assay type: ADME, organism-based; design: dose 1.34 mg/kg, route intravenous; settings: read-out: Drug uptake
Method in brief: (§2)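 Transgenic rats expressing human OX2R received a 30 min IV infusion, 0.1-2.0 mg/kg, in 25% hydroxypropyl-β-cyclodextrin. They were then sacrificed, and brain, plasma and CSF were frozen. Drug levels were measured by LCMS.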

[17] = Drug level in human OX2R overexpressing transgenic rat brain at 1.34 mg/kg, iv after 30 mins; assay type: ADME, organism-based; design: dose 1.34 mg/kg, route intravenous; settings: read-out: Drug uptake; method in brief: as §2
[18] = Drug level in human OX2R overexpressing transgenic rat CSF at 1.34 mg/kg, iv after 30 mins; assay type: ADME, organism-based, Cerebrospinal fluid; design: dose 1.34 mg/kg, route intravenous; settings: read-out: Drug uptake; method in brief: as §2
[19] = test system: Rattus norvegicus; test: In vivo occupancy of human OX2R ubiquitously overexpressed in transgenic rat at 30 mg/kg/day, iv after 30 mins; assay type: functional
[20] = Thermal stability of the compound; assay type: physicochemical
[21] = Chemical stability in pH-dependent solution; assay type: physicochemical
[22] = Aqueous solubility of the compound; assay type: physicochemical; settings: buffer
[23] = Genotoxicity in Salmonella Typhimurium by Ames test; assay type: toxicity; settings: salmonella enterica subsp. enterica serovar typhimurium
[24] = organism: Canis familiaris; test: Cardiotoxicity in dog; assay type: toxicity, organism-based, Canis lupus familiaris; settings: in vivo
[25] = Plasma protein binding in rat; assay type: ADME, cell-free; settings: read-out: PPB
[26] = Plasma protein binding in human; assay type: ADME, cell-free; settings: read-out: PPB
[27] = test system: Rattus norvegicus; test: Clearance in rat at 2 mg/kg, iv; assay type: ADME, organism-based; design: dose 2 mg/kg, route intravenous; settings: in vivo
Method in brief: (§3)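 IV PK in DMSO vehicle: rat at 2 mg/kg, dog at 0.5 mg/kg. Clearance, Vd_ss and terminal half-life were derived from plasma levels.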

[28] = Volume of distribution at steady state in rat at 2 mg/kg, iv; assay type: ADME, organism-based; design: dose 2 mg/kg, route intravenous; settings: in vivo, read-out: Vdss; method in brief: as §3
[29] = Terminal half life in rat at 2 mg/kg, iv; assay type: ADME, organism-based; design: dose 2 mg/kg, route intravenous; settings: in vivo, read-out: beta t1/2 (converted); method in brief: as §3
[30] = Volume of distribution at steady state in dog at 0.5 mg/kg, iv; assay type: ADME, organism-based, Canis lupus familiaris; design: dose 0.5 mg/kg, route intravenous; settings: in vivo, read-out: Vdss; method in brief: as §3
[31] = Terminal half life in dog at 0.5 mg/kg, iv; assay type: ADME, organism-based, Canis lupus familiaris; design: dose 0.5 mg/kg, route intravenous; settings: in vivo, read-out: beta t1/2 (converted); method in brief: as §3
[32] = AUC in dog at 3 mg/kg, po; assay type: ADME, organism-based, Canis lupus familiaris; design: dose 3 mg/kg, route oral; settings: plasma
[33] = Cmax in dog at 3 mg/kg, po; assay type: ADME, organism-based, Canis lupus familiaris; design: dose 3 mg/kg, route oral; settings: in vivo
[34] = Oral bioavailability in dog at 3 mg/kg; assay type: ADME, organism-based, Canis lupus familiaris; settings: in vivo
[35] = Tmax in dog at 3 mg/kg, po; assay type: ADME, organism-based, Canis lupus familiaris; design: dose 3 mg/kg, route oral; settings: in vivo
[36] = AUC in rat at 10 mg/kg, po; assay type: ADME, organism-based; design: dose 10 mg/kg, route oral; settings: plasma
[37] = Cmax in rat at 10 mg/kg, po; assay type: ADME, organism-based; design: dose 10 mg/kg, route oral; settings: in vivo
[38] = Tmax in rat at 10 mg/kg, po; assay type: ADME, organism-based; design: dose 10 mg/kg, route oral; settings: in vivo
[39] = Oral bioavailability in rat at 10 mg/kg; assay type: ADME, organism-based; settings: in vivo

## C[C@@H]1CCN(c2ncc3c(n2)CCCC3)CCN1C(=O)c1ccccc1-n1nccn1
[1]
  Ratio: 0.7
[2]
  Ki: 0.78 nM
[3]
  Ki: 0.78 nM
[4]
  Ki: 0.28 nM
[5]
  IC50: 24 nM
[6]
  IC50: 28 nM
[7]
  clearance: 9.2 mL/min/kg

## Cc1ccc(-n2nccn2)c(C(=O)N2CCN(c3nc4cc(Cl)ccc4o3)CC[C@H]2C)c1 [SUVOREXANT]
[8]
  logP: 3.6
[9]
  Activity: Active
[10]
  Activity: Active
[11]
  Activity: Active
[12]
  Activity: Active
[13]
  Cmax: 2100 nM
[14]
  concentration: 21 nM
[15]
  Activity: 1.34 mg/kg
[16]
  concentration at 0.5 h: 1070 nM
[17]
  concentration at 0.5 h: 1180 nM
[18]
  concentration at 0.5 h: 13 nM
[19]
  Activity: >90%
[20]
  Stability: Stable
[21]
  Stability: Stable
[22]
  solubility: Soluble
[23]
  Activity: Non-toxic
[24]
  Activity: Non-toxic
[25]
  fraction unbound: 0.01
[26]
  fraction unbound: 0.01
[27]
  clearance: 44 mL/min/kg
[28]
  Vd: 2.6 L/kg
[29]
  half-life: 36 min
[7]
  clearance: 4 mL/min/kg
[30]
  Vd: 0.8 L/kg
[31]
  half-life: 198 min
[32]
  AUC: 16.9 µM·h
[33]
  Cmax: 3200 nM
[34]
  bioavailability: 56%
[35]
  Tmax: 30 min
[36]
  AUC: 1.7 µM·h
[37]
  Cmax: 480 nM
[38]
  Tmax: 30 min
[39]
  bioavailability: 19%

## Cc1ccc(-n2nccn2)c(C(=O)N2CCN(c3ncc4ccccc4n3)CC[C@H]2C)c1
[2]
  Ki: 0.39 nM
[3]
  Ki: 0.39 nM
[4]
  Ki: 0.36 nM
[5]
  IC50: 30 nM
[6]
  IC50: 30 nM
[7]
  clearance: 6 mL/min/kg
[34]
  bioavailability: < 5%

## Cc1ccc(-n2nccn2)c(C(=O)N2CCN(c3nc4ccccc4o3)CC[C@H]2C)c1
[2]
  Ki: 4.1 nM
[3]
  Ki: 4.1 nM
[4]
  Ki: 3.2 nM
[5]
  IC50: 24 nM
[6]
  IC50: 57 nM
[7]
  clearance: 2.4 mL/min/kg

— ChEMBL document CHEMBL1155457, “Discovery of the dual orexin receptor antagonist [(7R)-4-(5-chloro-1,3-benzoxazol-2-yl)-7-methyl-1,4-diazepan-1-yl][5-methyl-2-(2H-1,2,3-triazol-2-yl)phenyl]methanone (MK-4305) for the treatment of insomnia” (J Med Chem, 2010)
